Source: paper PMC2883171 (Organic & biomolecular chemistry, 2008)
“And” between values parts separate entries of the source, which are not always exact repeats. Equal values may be shown once.

Legend:
[1] = biological target: T1, 12-hLO (Homo sapiens, UniProt P18054); test: HPLC analysis of product distribution, 12-hLO; format: biochemical; conditions: AA 15 µM, inhibitor at 5 × Ki, HEPES pH 7.5; error in parentheses
T1 sequence (P18054 1-663): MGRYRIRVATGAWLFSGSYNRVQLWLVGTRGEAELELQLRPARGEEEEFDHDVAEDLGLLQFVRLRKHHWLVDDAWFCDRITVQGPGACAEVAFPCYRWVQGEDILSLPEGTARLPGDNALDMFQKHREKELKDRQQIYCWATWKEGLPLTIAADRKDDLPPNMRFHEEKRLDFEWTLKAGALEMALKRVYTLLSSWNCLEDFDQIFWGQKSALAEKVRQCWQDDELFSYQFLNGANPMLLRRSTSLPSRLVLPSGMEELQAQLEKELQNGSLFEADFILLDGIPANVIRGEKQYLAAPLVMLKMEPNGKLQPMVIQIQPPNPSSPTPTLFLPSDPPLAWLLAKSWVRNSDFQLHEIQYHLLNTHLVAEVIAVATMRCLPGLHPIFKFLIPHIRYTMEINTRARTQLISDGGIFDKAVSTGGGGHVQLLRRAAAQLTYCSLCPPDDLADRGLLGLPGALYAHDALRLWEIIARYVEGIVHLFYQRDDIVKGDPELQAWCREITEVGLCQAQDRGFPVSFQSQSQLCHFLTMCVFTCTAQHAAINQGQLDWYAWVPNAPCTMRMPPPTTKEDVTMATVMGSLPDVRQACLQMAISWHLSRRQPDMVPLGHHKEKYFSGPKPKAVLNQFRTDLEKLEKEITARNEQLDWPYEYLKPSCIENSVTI
In short: (§1)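 Reaction was followed at 235 nm and products isolated after 15 min. Products were resolved by isocratic reverse-phase HPLC (55% A/45% B) against authentic HETE standards, with 8- and 12-HETE coeluting.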

[2] = biological target: T2, human reticulocyte 15-lipoxygenase-1 (15-hLO-1) (Homo sapiens, UniProt P16050); test: Kinetic inhibition assay of 15-hLO-1; format: biochemical; conditions: for Ki: Kis; for Ki / Kii: noncompetitive
T2 sequence (P16050 1-662): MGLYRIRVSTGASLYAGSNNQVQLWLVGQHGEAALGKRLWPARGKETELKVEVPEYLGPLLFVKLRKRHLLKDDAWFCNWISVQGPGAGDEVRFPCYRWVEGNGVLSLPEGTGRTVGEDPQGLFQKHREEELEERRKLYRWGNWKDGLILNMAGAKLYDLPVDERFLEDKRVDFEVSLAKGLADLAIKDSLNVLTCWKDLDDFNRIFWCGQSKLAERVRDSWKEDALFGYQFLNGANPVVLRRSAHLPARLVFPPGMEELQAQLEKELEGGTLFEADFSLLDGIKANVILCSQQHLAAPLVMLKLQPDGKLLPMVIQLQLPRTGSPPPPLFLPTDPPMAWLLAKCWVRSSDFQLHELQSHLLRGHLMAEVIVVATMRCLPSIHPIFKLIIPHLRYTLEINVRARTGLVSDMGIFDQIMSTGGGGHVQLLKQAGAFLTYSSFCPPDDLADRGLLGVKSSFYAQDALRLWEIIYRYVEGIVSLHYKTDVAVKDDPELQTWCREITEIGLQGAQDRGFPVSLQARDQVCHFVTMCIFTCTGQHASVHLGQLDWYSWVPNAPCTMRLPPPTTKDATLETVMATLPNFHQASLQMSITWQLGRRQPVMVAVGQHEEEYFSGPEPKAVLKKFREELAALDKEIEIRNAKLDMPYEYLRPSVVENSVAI

[3] = biological target: T3, sLO-1 (Glycine max, UniProt P08170); test: Consumption of the inhibitor under turnover conditions with 13-HPODE; format: biochemical, soybean; conditions: enzyme, AA and 13-HPODE, 1 hour, HPLC
T3 sequence (P08170 1-839): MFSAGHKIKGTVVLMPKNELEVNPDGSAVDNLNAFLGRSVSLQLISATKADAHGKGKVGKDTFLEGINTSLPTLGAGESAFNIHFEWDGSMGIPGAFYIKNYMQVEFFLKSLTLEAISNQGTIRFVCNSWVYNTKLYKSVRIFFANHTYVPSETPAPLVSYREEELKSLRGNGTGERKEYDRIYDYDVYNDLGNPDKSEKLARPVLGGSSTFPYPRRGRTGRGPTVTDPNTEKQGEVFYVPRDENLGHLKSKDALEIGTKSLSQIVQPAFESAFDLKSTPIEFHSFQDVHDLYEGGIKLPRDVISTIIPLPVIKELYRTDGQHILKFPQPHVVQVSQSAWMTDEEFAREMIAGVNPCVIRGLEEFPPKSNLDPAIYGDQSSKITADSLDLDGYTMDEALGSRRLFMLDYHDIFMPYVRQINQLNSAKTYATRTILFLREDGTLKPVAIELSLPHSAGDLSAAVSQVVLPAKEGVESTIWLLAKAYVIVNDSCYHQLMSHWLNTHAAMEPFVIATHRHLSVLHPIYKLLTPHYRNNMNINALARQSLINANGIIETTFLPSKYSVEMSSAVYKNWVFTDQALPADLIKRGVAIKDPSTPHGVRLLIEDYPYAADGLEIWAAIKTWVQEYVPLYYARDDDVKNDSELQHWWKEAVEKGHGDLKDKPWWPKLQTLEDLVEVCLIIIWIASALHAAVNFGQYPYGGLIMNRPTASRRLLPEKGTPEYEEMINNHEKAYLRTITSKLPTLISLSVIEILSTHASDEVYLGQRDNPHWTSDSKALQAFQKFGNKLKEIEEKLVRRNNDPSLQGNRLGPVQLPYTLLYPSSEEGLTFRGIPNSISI

[4] = biological target: T4, soybean lipoxygenase-1 (sLO-1) (Glycine max, UniProt P08170); test: Kinetic inhibition assay of sLO-1; format: biochemical
T4 sequence (P08170 1-839): T3 sequence (P08170 1-839)

[5] = biological target: T5, human platelet 12-lipoxygenase (12-hLO) (Homo sapiens, UniProt P18054); test: Kinetic inhibition assay of 12-hLO; format: biochemical
T5 sequence (P18054 1-663): T1 sequence (P18054 1-663)

[6] = biological target: T6, 15-hLO-1 (Homo sapiens, UniProt P16050); test: HPLC analysis of product distribution, 15-hLO-1; format: biochemical; conditions: AA 15 µM, inhibitor at 5 × Ki, HEPES pH 7.5; error in parentheses
T6 sequence (P16050 1-662): T2 sequence (P16050 1-662)
In short: as §1

[7] = biological target: T3, sLO-1; test: HPLC analysis of product regioselectivity, sLO-1; format: biochemical, soybean; conditions: exclusive product 13-HPODE, no 9-HPODE, with and without inhibitor
[8] = biological target: T3, sLO-1; test: Incubation of thiaLAs with sLO-1 as possible substrates; format: biochemical, soybean; conditions: over the course of one hour
[9] = substrate: CCCCC/C=C\C/C=C\C/C=C\C/C=C\CCCC(=O)O; test: Kinetic inhibition assay of sLO-1; format: biochemical, soybean
[10] = substrate LA, pH 7.5, 13-HPODE activator
[11] = Ki (competitive inhibition), substrate linoleic acid, pH 10.0
[12] = substrate linoleic acid, pH 10.0

With `CCCCC/C=C\S/C=C\CCCCCCCC(=O)O` [Compound 11-thiaLA, 11-Thialinoleic acid] the “8-/12-HETE (%)” value [1] was 93 (1) %, the “11-HETE (%)” value [1] was 2 (1) % and the “15-HETE (%)” value [1] was 5 (1) %. The Mode of inhibition ([2]; AA as substrate) was “noncompetitive inhibitor”, the Ki ([2]; substrate AA, 13-HPODE activator) was 11.4 µM and the Ki [2, 10] was 20.1 µM. The Kii ([2]; substrate AA, 13-HPODE activator, listed as 11-ThiaLA) was 18.1 ± 2.0 µM, the Kii ([2]; substrate AA, 13-HPODE activator, listed as 11-Thialinoleic acid) was 18.1 µM and the Kii [2, 10] was 20.0 ± 1.4 µM. The Mode of inhibition ([2]; with respect to LA) was “noncompetitive inhibitor”, the “Conversion of the inhibitor under turnover conditions” value [3] was “no discernable conversion” and the Ki [4, 11] was 22 µM. For the same molecule, the Ki ([4]; Kis, substrate arachidonic acid, pH 7.5, 13-HPODE activator, noncompetitive) was 45.6 ± 11.1 µM, the Ki ([4]; Kis, substrate arachidonic acid, pH 10.0, 13-HPODE activator, noncompetitive) was 48.5 µM and 48 µM and the “Mode of inhibition in the presence of activator” value ([4]; oxidation of LA, 13-HPODE present) was “competitive inhibition”. For the same molecule, the Mode of inhibition ([4]; substrate AA, pH 10.0 and pH 7.5, 13-HPODE activator) was “noncompetitive inhibition”, the Kii ([4]; substrate arachidonic acid, pH 7.5, 13-HPODE activator, noncompetitive) was 38.2 ± 5.4 µM and the Kii ([4]; substrate arachidonic acid, pH 10.0, 13-HPODE activator, noncompetitive) was 36.0 ± 4.0 µM. For the same molecule, the Mode of inhibition [4, 12] was “competitive inhibition”, the Ki [5] was 2.5 µM and the Mode of inhibition ([5]; AA as substrate) was “competitive inhibitor”. The “Ki for 12-hLO smaller than for sLO-1 (LA)” value ([5]; compared with Ki for oxidation of LA by sLO-1) was “approximately 10 fold”, the “Mode of inhibition in the presence of activator” value ([5]; oxidation of AA, 13-HPODE (16 µM) present) was “competitive inhibition” and the “8-/12-HETE (%)” value [6] was 16 (3) %. For the same molecule, the “11-HETE (%)” value [6] was 5 (1) %, the “15-HETE (%)” value [6] was 79 (3) % and the “Effect on product regioselectivity of sLO-1” value [7] was “did not affect the product regioselectivity”. The “Activity as substrate on incubation with sLO-1” value [8] was “did not result in any appreciable activity”.

`CCCCS/C=C\C/C=C\CCCCCCCC(=O)O` [Compound 14-thiaLA, 14-Thialinoleic acid] was tested, and the “Conversion of the inhibitor under turnover conditions” value [3] was “oxidized to a small extent”, the Ki [4, 11] was 35 µM and the Mode of inhibition [4, 12] was “competitive inhibition”. The “Substrate or inhibitor behaviour with 12-hLO” value ([5]; AA as substrate) was “neither a substrate nor an inhibitor” and the “Activity as substrate on incubation with sLO-1” value [8] was “did not result in any appreciable activity”.

With `CCCCC/C=C\C/C=C\CCCCCCCC(=O)O` [LA, linoleic acid, reference compound] the Km ([2]; read-out: Km with 15-hLO-1, substrate itself, 13-HPODE activator) was 6.2 ± 0.9 µM and the Km ([4]; read-out: Km for linoleic acid with sLO-1, pH 10.0) was 28 ± 5 µM.

B1: soybean lipoxygenase-1 (sLO-1) (Glycine max) (protein)
chain: T3 sequence (P08170 1-839)
With B1 the Km ([9]; other: pH 7.5, 13-HPODE activator, pH 7.5) was 31.7 ± 3.5 µM and the Km ([9]; other: pH 10.0, 13-HPODE activator, pH 10.0) was 15.1 ± 1.5 µM.
